The source of these data is ChEMBL document CHEMBL2169781, “Discovery and biological evaluation of a novel class of dual microsomal prostaglandin E2 synthase-1/5-lipoxygenase inhibitors based on 2-[(4,6-diphenethoxypyrimidin-2-yl)thio]hexanoic acid” (J Med Chem, 2011).

The target of series [1] is T1, Prostaglandin E synthase (Homo sapiens, UniProt O14684).
T1 sequence (O14684 whole entry): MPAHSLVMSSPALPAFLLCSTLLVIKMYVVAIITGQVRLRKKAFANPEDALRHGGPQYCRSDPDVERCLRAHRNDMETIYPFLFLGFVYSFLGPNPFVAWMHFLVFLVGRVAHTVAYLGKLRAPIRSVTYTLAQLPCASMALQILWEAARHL
Put plainly: Inhibition of mPGES-1 in human IL-1beta-stimulated A549 cell microsomes assessed as reduction of PGE2 formation from PGH2 after 15 mins by RP-HPLC analysis. On the set-up: species or system Microsome. In a few lines: (§1)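 A549 cells in DMEM with 2% FCS for 16 h, induced with IL-1β (1 ng/mL) for 72 h, homogenized. Microsomal pellet (174 000 × g) diluted in 0.1 M potassium phosphate pH 7.4 with 2.5 mM glutathione, given compound or DMSO for 15 min. PGH₂ added (20 μM final), 1 min at 4 °C, stopped with FeCl₂/citric acid. PGE₂ by SPE and RP-HPLC (UV 195 nm), 11β-PGE₂ internal standard. Tested up to 10 μM; IC₅₀ reported only above 50% inhibition at 10 μM.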

The target of series [2] is T2, Polyunsaturated fatty acid 5-lipoxygenase (Homo sapiens, UniProt P09917).
T2 sequence (P09917 whole entry): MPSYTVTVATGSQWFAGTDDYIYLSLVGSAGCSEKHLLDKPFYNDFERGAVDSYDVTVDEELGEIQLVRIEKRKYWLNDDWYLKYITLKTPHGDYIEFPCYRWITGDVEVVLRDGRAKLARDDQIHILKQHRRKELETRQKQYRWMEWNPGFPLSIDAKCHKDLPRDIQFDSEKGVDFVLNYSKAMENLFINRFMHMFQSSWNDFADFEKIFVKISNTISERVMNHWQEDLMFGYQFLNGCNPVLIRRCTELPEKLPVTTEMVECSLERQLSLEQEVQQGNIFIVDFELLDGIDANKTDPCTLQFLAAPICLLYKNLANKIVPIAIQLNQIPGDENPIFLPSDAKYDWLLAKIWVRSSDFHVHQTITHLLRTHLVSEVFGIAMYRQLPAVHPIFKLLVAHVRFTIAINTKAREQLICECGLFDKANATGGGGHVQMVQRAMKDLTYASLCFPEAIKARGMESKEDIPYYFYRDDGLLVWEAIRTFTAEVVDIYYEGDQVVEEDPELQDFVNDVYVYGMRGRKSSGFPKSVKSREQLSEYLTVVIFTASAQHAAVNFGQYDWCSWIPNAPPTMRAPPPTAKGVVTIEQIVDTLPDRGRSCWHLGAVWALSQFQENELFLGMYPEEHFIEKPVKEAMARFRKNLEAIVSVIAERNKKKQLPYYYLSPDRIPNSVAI
Put plainly: Inhibition of 5-lipoxygenase-mediated 5(S)-H(p)ETE formation in A23187-stimulated human PMNL incubated 10 mins prior to A23187 challenge.

Series [3] has as its target T2, Polyunsaturated fatty acid 5-lipoxygenase. The series can be described thus: Inhibition of human recombinant 5-lipoxygenase-mediated product formation from arachidonic acid after 5 to 10 mins by HPLC analysis. An outline of the steps:
(§2)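 Human 5-LO expressed in E. coli BL21 (pT3-5LO) at 37 °C, purified and used at once. Enzyme (0.5 μg/mL in PBS/EDTA with 1 mM ATP) preincubated with compound 5–10 min at 4 °C, prewarmed 30 s at 37 °C, started with 2 mM CaCl₂ + 20 μM AA (±1 μM 13(S)-HpODE), 10 min at 37 °C, stopped with cold methanol, products by HPLC.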

In series [4] the target is T3, Polyunsaturated fatty acid 5-lipoxygenase (Homo sapiens) (UniProt P09917).
T3 sequence (whole entry): T2 sequence (P09917 whole entry)
Put plainly: Inhibition of human recombinant 5-lipoxygenase-mediated product formation from arachidonic acid assessed as remaining activity at 10 uM after 5 to 10 mins by HPLC analysis. In a few lines:
as §2

For series [5], the target named is Prostaglandin G/H synthase 2 (Homo sapiens) (UniProt P35354). The series can be described thus: Inhibition of human recombinant COX-2 mediated formation of 12-HHT from arachidonic acid assessed as remaining activity at 10 uM after 5 mins by HPLC analysis.
A short description of series [6]: Cytotoxicity in human polymorphonuclear leukocytes assessed as cell viability at 10 uM after 30 mins by MTT assay. (Formazan colour is commonly taken as a measure of viable cells.)
In series [7] the target is Prostaglandin G/H synthase 1 (Ovis aries) (UniProt P05979). Put plainly: Inhibition of ovine COX-1 mediated formation of 12-HHT from arachidonic acid assessed as remaining activity at 10 uM after 5 mins by HPLC analysis.
Series [8] concerns the target T4, Prostaglandin E synthase (Homo sapiens) (UniProt O14684).
T4 sequence (whole entry): T1 sequence (O14684 whole entry)
Put plainly: Inhibition of mPGES-1 in human IL-1beta-stimulated A549 cell microsomes assessed as residual activity by measuring reduction of PGE2 formation from PGH2 at 10 uM after 15 mins by RP-HPLC analysis. To be noted: Microsome. An outline of the steps:
as §1

Series [9] concerns the target T2, Polyunsaturated fatty acid 5-lipoxygenase. The series can be described thus: Inhibition of 5-lipoxygenase-mediated 5(S)-H(p)ETE formation in fMLP-stimulated human PMNL incubated 10 mins prior to fMLP challenge.

As for `CCCCC(Sc1nc(OCCc2ccc(C)cc2)cc(OCCc2ccc(C)cc2)n1)C(=O)O` (centres undefined), the IC50 in [1] stood at 900 nM; in [2], 500 nM; in series [3], 3.1 µM.
For the compound `CCCC/C(=C\c1cc(OCCC2CCCCC2)ccc1OCCC1CCCCC1)C(=O)O`, the Activity in [4] is 73%; in [5], 123%; in [6] it was “Non-toxic”; in series [7], 76.4%. The concentration for half-maximal inhibition (IC50) in series [1] is 3400 nM; in [2], 800 nM; in series [3], > 10 µM.
With `CCCCC(Sc1nc(OCCC(C)C)cc(OCCC(C)C)n1)C(=O)O` (centres undefined), the results for the IC50 in series [1], in series [2] and in series [3] were > 10000 nM, 1200 nM and 6.8 µM, respectively. In addition, the Activity in series [8] came out at 54.5%.
Turning to `CCCCC(Cc1cccc(OCCc2ccccc2)c1OCCc1ccccc1)C(=O)O` (centres undefined), the Activity was 89.6% in series [5], “Non-toxic” in [6] and 66.1% in series [7]. Besides, the IC50 turned out to be 3900 nM in series [1], 2100 nM in [2] and 4.9 µM in [3].
For `CCCCC(Sc1nc(OCCC2CCCC2)cc(OCCC2CCCC2)n1)C(=O)O` (centres undefined), the IC50 in series [1] was > 10000 nM; in series [2] it was 4000 nM; in series [3], 6.8 µM. Besides, the Activity in series [8] stood at 90%.
As to `CCCCC(Sc1cc(OCCc2ccccc2)cc(OCCc2ccccc2)c1)C(=O)O` (centres undefined), the Activity in series [5] is 110%; in series [6] it was “Non-toxic”; in series [7], 71.3%. The IC50 in series [1] turned out to be 4600 nM; in [2], 800 nM; in [3], 7.2 µM.
With `O=C(O)CSc1nc(OCCc2ccccc2)cc(OCCc2ccccc2)n1`, the Activity in series [4] was 57%. Further, the results for the IC50 in series [1], in series [2] and in [3] were > 10000 nM, 7600 nM and > 10 µM, respectively.
In the case of `CCC(Sc1nc(OCCc2ccccc2)cc(OCCc2ccccc2)n1)C(=O)O` (centres undefined), the figures for the IC50 in series [9], in [1] and in series [3] were 2800 nM, 7300 nM and 9 µM, respectively.
Turning to `CCCCC(Cc1cc(OCCc2ccccc2)ccc1OCCc1ccccc1)C(=O)O` (centres undefined), the Activity is 65.5% in series [4], 66.5% in series [5], “Non-toxic” in [6] and 63.8% in series [7]. Further, the IC50 in series [9] was 900 nM; in [1] it was 2400 nM; in series [3], > 10 µM.
With `CCCCC(Sc1nc(OCCCCc2ccccc2)cc(OCCCCc2ccccc2)n1)C(=O)O` (centres undefined), the IC50 in series [1] amounted to 900 nM; in series [2], 700 nM; in series [3], 2.2 µM.
As for `O=C(O)C(Sc1nc(OCCc2ccccc2)cc(OCCc2ccccc2)n1)c1ccccc1` (centres undefined), the IC50 is 800 nM in series [9], 1200 nM in series [1] and 4.9 µM in series [3].
Consider `CCCCC(Sc1nc(OCCc2ccc([N+](=O)[O-])cc2)cc(OCCc2ccc([N+](=O)[O-])cc2)n1)C(=O)O` (centres undefined), for which the IC50 in series [1] amounted to 3700 nM; in series [2], 500 nM; in series [3], 2.8 µM.
As for `CCCCC(Sc1nc(OCCc2ccc(C#N)cc2)cc(OCCc2ccc(C#N)cc2)n1)C(=O)O` (centres undefined), the IC50 worked out at 5900 nM in [1], 700 nM in [2] and 6.6 µM in series [3].
As for `CCCCC(Sc1nc(OCCc2ccsc2)cc(OCCc2ccsc2)n1)C(=O)O` (centres undefined), the IC50 in series [1] is 6500 nM; in [2], 600 nM; in series [3], 9.3 µM.
For the compound `CCCC/C(=C\c1cc(OCCc2ccccc2)ccc1OCCc1ccccc1)C(=O)O`, the Activity in series [4] is 78.2%; in [5] it was 94.4%; in series [6] it was “Non-toxic”; in series [7] it was 68%. In addition, the 50% inhibitory concentration (IC50) is 900 nM in series [9], 1500 nM in series [1] and > 10 µM in [3].
Consider `CCCCC(Sc1nc(OCCCc2ccccc2)cc(OCCCc2ccccc2)n1)C(=O)O` (centres undefined), for which the IC50 worked out at 2200 nM in series [1], 900 nM in series [2] and 2.7 µM in series [3].
Consider `CCCCC(Cc1ccc(OCCc2ccccc2)c(OCCc2ccccc2)c1)C(=O)O` (centres undefined), for which the Activity in series [4] was 54%; in [5], 86.4%; in series [6] it was “Non-toxic”; in [7], 95.8%. For the same compound, the IC50 was 2700 nM in series [1], 6000 nM in series [2] and > 10 µM in series [3].
Regarding `CCCC/C(=C\c1cc(OCCc2ccccc2)cc(OCCc2ccccc2)c1)C(=O)O`, the Activity is 62.7% in series [4], 81.4% in series [5], “Non-toxic” in series [6] and 81.4% in [7]. The IC50 in [1] was 2800 nM; in series [2] it was 700 nM; in series [3] it was > 10 µM.
Turning to `CCCCC(Sc1nc(OCCc2ccccc2)cc(OCCc2ccccc2)n1)C(=O)O` (centres undefined), the IC50 stood at 1200 nM in [1], 600 nM in series [2] and 4.7 µM in series [3].
Regarding `CCCCC(Sc1nc(OCCC2CC2)cc(OCCC2CC2)n1)C(=O)O` (centres undefined), the 50% inhibitory concentration (IC50) is 9600 nM in series [1], 1200 nM in series [2] and 9.3 µM in [3].
For `CCCC/C(=C\c1cc(OCc2ccc(C(F)(F)F)cc2)ccc1OCc1ccc(C(F)(F)F)cc1)C(=O)O`, the Activity in series [5] was 102%; in [8], 55.1%; in series [6], “Non-toxic”; in series [7], 82.6%. In addition, the figures for the IC50 in series [1], in [2] and in series [3] were > 10000 nM, 200 nM and 4.4 µM, respectively.
On to `CCCCC(Sc1nc(OCCC2CCCCC2)cc(OCCC2CCCCC2)n1)C(=O)O` (centres undefined), for which the results for the half-maximal inhibitory concentration (IC50) in series [1], in series [2] and in [3] were 2400 nM, 800 nM and 9 µM, respectively.
`CCCC/C(=C\c1cccc(OCCc2ccccc2)c1OCCc1ccccc1)C(=O)O`: the Activity in series [4] is 91.3%; in series [5], 113%; in [6], “Non-toxic”; in series [7], 86.8%. The IC50 was 800 nM in series [9], 1100 nM in series [1] and > 10 µM in [3].
Turning to `CCCCC(Cc1cc(OCCc2ccccc2)cc(OCCc2ccccc2)c1)C(=O)O` (centres undefined), the Activity is 80.3% in series [4], 78.4% in series [5], “Non-toxic” in series [6] and 78.7% in series [7]. Besides, the IC50 in series [1] is 2400 nM; in [2] it was 4700 nM; in series [3], > 10 µM.
On to `CCCCC(Sc1nc(OCCC2CCCCCC2)cc(OCCC2CCCCCC2)n1)C(=O)O` (centres undefined), for which the Activity in series [4] was 53.8%; in series [8] it was 62.4%. The IC50 in series [1] was > 10000 nM; in series [2], 2400 nM; in series [3], > 10 µM.
For the compound `CCCCC(Sc1nc(OCc2ccccc2)cc(OCc2ccccc2)n1)C(=O)O` (centres undefined), the IC50 in series [9] was determined as 1800 nM; in series [1] it was 3800 nM; in series [3], 5 µM.
On to `CCCCC(Sc1nc(OCCc2ccc(C(F)(F)F)cc2)cc(OCCc2ccc(C(F)(F)F)cc2)n1)C(=O)O` (centres undefined), for which the values for the IC50 in series [1], in series [2] and in [3] were 1900 nM, 500 nM and 2.2 µM, respectively.

Broadly, the IC50 is the concentration needed to halve the response being measured.
